Peptide text beside a SMILES is read from it.
Columns and labels:
[1] = CD spectroscopy, two-cuvette experiment; assay type: physicochemical; conditions: error est. 10%
In short: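 Two-cuvette setup: test peptide solution in cell 1 and POPC LUV suspensions in cell 2, in the light path together. LUVs were extruded through 0.1-μm filters in 10 mM potassium phosphate pH 7.0. Peptide concentration was set by UV absorbance (tyrosine ε274nm 1,440 M−1 cm−1). 10–30 scans, 190–260 nm, 1-mm path, ~25°C. Ellipticity was expressed per residue.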

[2] = CD spectroscopy, peptide and LUVs in the same cuvette; assay type: physicochemical; conditions: for Θ222, same cell: pH 7.0, ~25°C, error est. 10%
In short: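 Lipid dried from chloroform under nitrogen, then under vacuum overnight. It was hydrated in 10 mM potassium phosphate pH 7.0, vortexed, and extruded 10× under nitrogen through two stacked 0.1-μm polycarbonate filters to give LUVs. Peptide and vesicles shared one cuvette, 1-mm path. 10–30 scans, 190–260 nm, ~25°C. A vesicle-only spectrum was subtracted. Ellipticity was converted to per-residue values.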

[3] = monomolecular, ref Scholtz et al. [1991]; cited from earlier work
[4] = CD of Annexin B12 in solution and bound to LUVs; assay type: physicochemical; conditions: bound to LUVs in the presence of Ca^2+

| Molecule | Θ222, two cells ([1]; +3 mM POPC LUVs in separate cuvette, peptide in buffer (40 μM)) | Θ222, two cells ([1]; +5 mM POPC LUVs in separate cuvette, peptide in buffer (40 μM)) | Θ222, two cells ([1]; +7 mM POPC LUVs in separate cuvette, peptide in buffer (40 μM)) | Θ222, two cells ([1]; no lipid, peptide in buffer (40 μM) in cell 1, ~25°C) | molar ellipticity of the peptide ([2]; 25°C, buffer with LUVs up to 7 mM, 40 μM peptide) | Θ222, same cell ([2]; +0.25 mM POPC LUVs in same cuvette, 40 μM peptide) | Θ222, same cell ([2]; +3 mM POPC LUVs in same cuvette, 40 μM peptide) | Θ222, same cell ([2]; +5 mM POPC LUVs in same cuvette, 40 μM peptide) | Θ222, same cell ([2]; +7 mM POPC LUVs in same cuvette, 40 μM peptide) | binding to POPC vesicles ([2]; same-cuvette versus two-cuvette CD spectra, LUVs up to 7 mM) | α-helical content in buffer [3] | CD spectrum, aqueous versus LUV-associated [4] |
| --- | --- | --- | --- | --- | --- | --- | --- | --- | --- | --- | --- | --- |
| CC(=O)N[C@@H](Cc1ccc(O)cc1)C(=O)N[C@@H](C)C(=O)N[C@@H](CCC(=O)O)C(=O)N[C@@H](C)C(=O)N[C@@H](C)C(=O)N[C@@H](CCCCN)C(=O)N[C@@H](C)C(=O)N[C@@H](C)C(=O)N[C@@H](CCC(=O)O)C(=O)N[C@@H](C)C(=O)N[C@@H](C)C(=O)N[C@@H](CCCCN)C(=O)N[C@@H](C)C(=O)N[C@@H](C)C(=O)N[C@@H](CCC(=O)O)C(=O)N[C@@H](C)C(=O)N[C@@H](C)C(=O)N[C@@H](CCCCN)C(=O)N[C@@H](C)C(=O)N[C@@H](C)C(=O)N[C@@H](CCC(=O)O)C(=O)N[C@@H](C)C(=O)N[C@@H](C)C(=O)N[C@@H](CCCCN)C(=O)N[C@@H](C)C(=O)N[C@@H](Cc1ccccc1)C(N)=O [Ac-Y(AEAAKA)4F-NH2] (Ac-YAEAAKAAEAAKAAEAAKAAEAAKAF-NH2) | −20,100 deg cm^2 dmol^−1 | −20,100 deg cm^2 dmol^−1 | −19,900 deg cm^2 dmol^−1 | −20,300 deg cm^2 dmol^−1 | −20(±0.5) × 10^3 deg cm^2 dmol^−1 | −20,100 deg cm^2 dmol^−1 | −19,800 deg cm^2 dmol^−1 | −19,700 deg cm^2 dmol^−1 | −19,700 deg cm^2 dmol^−1 | does not bind to POPC vesicles | ~ 60% | – |
| Annexin B12 (protein, UniProt P26256 1-316, looked up) Annexin-B12: MVVQGTVKPHASFNSREDAETLRKAMKGIGTDEKSITHILATRSNAQRQQIKTDYTTLFGKHLEDELKSELSGNYEAAALALLRKPDEFLAEQLHAAMKGLGTDENALIDILCTQSNAQIHAIKAAFKLLYKEDLEKEIISETSGNFQRLLVSMLQGGRKEDEPVNAAHAAEDAAAIYQAGEGQIGTDESRFNAVLATRSYPQLHQIFHEYSKISNKTILQAIENEFSGDIKNGLLAIVKSVENRFAYFAERLHHAMKGLGTSDKTLIRILVSRSEIDLANIKETFQAMYGKSLYEFIADDCSGDYKDLLLQITGH | – | – | – | – | – | – | – | – | – | – | – | essentially the same CD spectrum |

From paper PMC2938439 (The Journal of Membrane Biology, 2010)
